Measured values from publication PMC3516921 (ChemMedChem, 2012).
In brackets after ≈: the same amount, converted by molar mass. Read-outs that look alike come from different tables or passages of the source.

Assays:
[1] = target: human cannabinoid CB2 receptors (Homo sapiens, UniProt P34972); experiment: [35S]GTPγS binding assay on hCB2-CHO cell membranes; format: biochemical; settings: for Functional effect on [35S]GTPγS binding: hCB2-CHO cell membranes
[2] = target: human cannabinoid type 1 receptor (Homo sapiens, UniProt P21554); experiment: CB1 receptor competitive binding assay with [3H]CP-55,940
[3] = target: human cannabinoid type 2 receptor (Homo sapiens, UniProt P34972); experiment: CB2 receptor competitive binding assay with [3H]CP-55,940; settings: for S.I. (selectivity index for CB2, Ki(CB1)/Ki(CB2)): Ki(CB1)/Ki(CB2) ratio
[4] = Experimental logP determined by HPLC; format: physicochemical; settings: RP-18 column; for chromatographic logP: reversed-phase HPLC; for logP Exp: HPLC, MeOH/H2O, extrapolated to zero organic solvent
CB2 receptor = CB2 receptor (Homo sapiens, UniProt P34972); experiment: On-line screening on immobilized CB1/CB2-OT column; format: binding; settings: 0.25 nM [3H]-Win-55,1212 marker, 10 nM compound
[5] = tested on: formalin-induced nocifensive behaviour; experiment: Formalin test of acute peripheral and inflammatory pain; format: in vivo; settings: mice; for Effect on 2nd phase of formalin-induced nocifensive behaviour: 3 mg/kg ip, 15 min before formalin; for Effect of AM630 pre-treatment on the antinociceptive effect of the compound: compound 3 mg/kg ip + AM630 1 mg/kg ip 5 min before
How it was run: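 Mice (n = 8–10 per group, randomly assigned) received test compound ip (1 or 3 mg/kg) or vehicle 15 min before formalin (1.25% in saline, 30 μl, dorsal hind paw). Where used, AM630 (1 mg/kg ip) was given 5 min before compound. A blinded observer timed lifting, favouring, licking, shaking and flinching in 5-min bins over 0–10 min (early phase) and 20–60 min (late phase). Analysis was one-way ANOVA with Tukey-Kramer.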

human liver microsomes = experiment: CYP-dependent in vitro metabolism in human liver microsomes; format: in vitro ADME
Kinetic solubility = format: physicochemical; settings: water with 5% DMSO, 18 h incubation
[6] = read-out: CB1 Ki, mean ± SD, at least three experiments in duplicate
[7] = read-out: CB2 Ki, mean ± SD, at least three experiments in duplicate
[8] = mean ± SD, at least three experiments in duplicate

| Compound | S.I. (selectivity index for CB2, Ki(CB1)/Ki(CB2)) [3] | Ki [2, 6] | Ki [3, 7] | logP Exp [4] | also measured |
| --- | --- | --- | --- | --- | --- |
| CCCCCCC(C)(C)c1ccc([C@@H]2C[C@H](O)CC[C@H]2CCCO)c(O)c1 [CP55940, (−)-cis-3-[2-hydroxy-4-(1,1-dimethylheptyl)phenyl]-trans-4-(3-hydroxypropyl)cyclohexanol, reference compound] | – | – | – | – | Emax [1]: 84.7% |
| CCCCCn1cc(-c2cn(C34CC5CC(CC(C5)C3)C4)nn2)c(=O)c2cc(-c3ccc(OC(C)C)cc3)ccc21 [Compound 5, 1-(Adamantan-1-yl)-4-[6-(4-(2-propyloxy)phenyl]-1,4-dihydro-4-oxo-1-pentylquinolin-3-yl]-1H-1,2,3-triazole] | > 6 | – | – | – | Ki [2]: > 10000 nM; Ki [3]: 1680 ± 24.5 nM; chromatographic logP [4]: 7.78 |
| CCCCCn1cc(-c2nc(C34CC5CC(CC(C5)C3)C4)no2)c(=O)c2cc(-c3ccc(OC(C)C)cc3)ccc21 [Compound 7, 3-(Adamantan-1-yl)-5-[6-(4-(2-propyloxy)phenyl]-1,4-dihydro-4-oxo-1-pentylquinolin-3-yl]-1,2,4-oxadiadole] | – | > 10000 nM | > 10000 nM | 7.71 | Displacement of marker ligand from OT column (CB2 receptor): very little displacement |
| CCCCCn1cc(-c2cn(C34CC5CC(CC(C5)C3)C4)nn2)c(=O)c2cc(Br)ccc21 [Compound 8, 1-(Adamantan-1-yl)-4-(6-bromo-1,4-dihydro-4-oxo-1-pentylquinolin-3-yl)-1H-1,2,3-triazole] | – | – | – | – | Ki [2]: > 10000 nM; Ki [3]: 32.2 ± 1.2 nM; chromatographic logP [4]: 5.83 |
| CCCCCn1cc(-c2nnc(C34CC5CC(CC(C5)C3)C4)o2)c(=O)c2cc(Br)ccc21 [Compound 9, 2-(Adamantan-1-yl)-5-(6-bromo-1,4-dihydro-4-oxo-1-pentylquinolin-3-yl)-1,3,4-oxadiadole] | > 40 | > 10000 nM | 250 ± 8.6 nM | 5.15 | – |
| CCCCCn1cc(-c2nc(C34CC5CC(CC(C5)C3)C4)no2)c(=O)c2cc(Br)ccc21 [Compound 10, 3-(Adamantan-1-yl)-5-(6-bromo-1,4-dihydro-4-oxo-1-pentylquinolin-3-yl)-1,2,4-oxadiadole] | 76 | 208 ± 5.5 nM | 2.7 ± 0.8 nM | 5.77 | – |
| CCCCCn1cc(-c2cn(C34CC5CC(CC(C5)C3)C4)nn2)c(=O)c2cc(-c3ccco3)ccc21 [Compound 11, 1-(Adamantan-1-yl)-4-[6-(furan-2-yl)-1,4-dihydro-4-oxo-1-pentylquinolin-3-yl]-1H-1,2,3-triazole] | – | – | – | – | Ki [2]: > 10000 nM; chromatographic logP [4]: 5.18; Emax [1]: -52%; Functional effect on [35S]GTPγS binding [1]: inverse agonist effects; Effect on 2nd phase of formalin-induced nocifensive behaviour [5]: significant reduction; Effect of AM630 pre-treatment on the antinociceptive effect of the compound [5]: completely abolished; Vmax (formation rate) (human liver microsomes; 0.5 mg microsomal protein, 60 min incubation): 0.16±0.01 nmol x min^−1 × mg^1 protein; CYP isoforms involved in metabolism (inhibition study) (human liver microsomes; human liver microsomes): CYP3A4 is the major isoform involved, while CYP1A and CYP2A are only partially implicated; Metabolite identified (human liver microsomes; human liver microsomes, HPLC-MS): side chain hydroxylated derivative 32 as its only metabolite |
| CCCCCn1cc(-c2nnc(C34CC5CC(CC(C5)C3)C4)o2)c(=O)c2cc(-c3ccco3)ccc21 [Compound 12, 2-(Adamantan-1-yl)-5-[6-(furan-2-yl)-1,4-dihydro-4-oxo-1-pentylquinolin-3-yl]-1H-1,3,4-oxadiadole] | > 1543 | > 10000 nM | 6.5 ± 2.2 nM | 5.26 | Solubility (Kinetic solubility): 128 µg/mL (≈ 265 µM); EC50 ([1]; [35S]GTPγS binding, 95% confidence limits in brackets): 57.6 nM; Functional effect on [35S]GTPγS binding [1]: inverse agonist effects; Emax ([1]; percentage change in [35S]GTPγS binding, 95% confidence limits in brackets): −46.6% (−52.5 and −40.6%); Effect on 2nd phase of formalin-induced nocifensive behaviour [5]: significant reduction; Effect of AM630 pre-treatment on the antinociceptive effect of the compound [5]: did not induce any change |
| CCCCCn1cc(-c2nc(C34CC5CC(CC(C5)C3)C4)no2)c(=O)c2cc(-c3ccco3)ccc21 [Compound 13, 3-(Adamantan-1-yl)-5-[6-(furan-2-yl)-1,4-dihydro-4-oxo-1-pentylquinolin-3-yl]-1H-1,2,4-oxadiadole] | 82 | 33 ± 0.6 nM | 0.4 ± 0.1 nM | 6.38 | Solubility (Kinetic solubility): 7 µg/mL (≈ 14.5 µM) |
| CCCCCn1c(=O)c(-c2cn(C34CC5CC(CC(C5)C3)C4)nn2)cc2ccccc21 [Compound 15, 1-(Adamantan-1-yl)-4-(1-pentylquinolin-2(1H)-one)-1H-1,2,3-triazole] | 29 | 321.9 ± 2.1 nM | 11.1 ± 3.6 nM | – | – |
| CCCCCOc1nc2ccccc2cc1-c1cn(C23CC4CC(CC(C4)C2)C3)nn1 [Compound 16, 1-(Adamantan-1-yl)-4-[2-(pentyloxy)quinoline]-1H-1,2,3-triazole] | 271 | – | 12.6 ± 4.3 nM | – | Ki ([2]; read-out: CB1 Ki): 3415 ± 9.8 nM |
| O=c1c(-c2cn(C34CC5CC(CC(C5)C3)C4)nn2)c[nH]c2ccc(-c3ccco3)cc12 [Compound 29, 3-(1-Adamantyl-1H-1,2,3-triazol-4-yl)-6-(furan-2-yl)quinolin-4(1H)-one] | – | > 10000 nM | > 10000 nM | – | CB1 Ki [2, 8]: no affinity; CB2 Ki [3, 8]: no affinity |
| CC(O)CCCn1cc(-c2cn(C34CC5CC(CC(C5)C3)C4)nn2)c(=O)c2cc(-c3ccco3)ccc21 (stereo not shown) [Compound 32, 3-(1-Adamantyl-1H-1,2,3-triazol-4-yl)-6-(furan-2-yl)-1-(4-hydroxypentyl)quinolin-4(1H)-one] | > 52 | > 10000 nM | 190 ± 10 nM | – | Loss of potency versus parent compound 11 ([3]; racemic form): 150 fold |
